We go through 1 molecule from ChEMBL document CHEMBL4334424, “The winding road of the uvaretin class of natural products: from total synthesis to bioactive agent discovery” (Medchemcomm, 2019).

What is called IC50 is the concentration needed to halve the response being measured.

Test [1] deals with REH. Put plainly: Cytotoxicity against human REH cells assessed as reduction in cell viability incubated for 72 hrs by alamar blue assay. Type of test: functional, cell-based. The gist of the method:
(§1)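 Suspension cells (2200/well, 384-well) were added directly onto compound in media with no attachment period. Compounds spanned 31.6 nM–200 μM in triplicate, with 72 h exposure at 37 °C, 5% CO2. Alamar Blue was added for the last 3 h and fluorescence read (ex 560/em 590 nm). IC50 came from ≥3 independent experiments.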
Background: The colour change of resazurin is a common sign of viable cells or microbes.

For test [2], the system named is HeLa. Put plainly: Cytotoxicity against human HeLa cells assessed as reduction in cell viability incubated for 72 hrs in presence of doxorubicin by alamar blue assay. Type of test: functional. The gist of the method: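 Same combination format as the 6TP study, with the cytotoxic partner (doxorubicin, etoposide or paclitaxel) combined with test compound. Cells were at 4000/well (adherent) in 100 μL, 1% DMSO, for 72 h at 37 °C, 5% CO2, with Alamar Blue viability read-out. Combination index was derived by the Chou–Talalay protocol and reported as a median.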

For test [3], the system named is A549. The experiment in a line: Cytotoxicity against human A549 cells assessed as reduction in cell viability incubated for 72 hrs by alamar blue assay. As to conditions: A549, 72 h. Type of test: functional, cell-based. A digest of the protocol:
(§2)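 Adherent cells were seeded at 1500 cells/well in 384-well plates and allowed 2–3 h to attach. Compounds in DMSO, diluted in media over 31.6 nM–200 μM, were tested in triplicate for 72 h continuous exposure at 37 °C, 5% CO2. Alamar Blue was added for the final 3 h and fluorescence read (ex 560/em 590 nm). IC50 was fitted from ≥3 independent experiments.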

Test [4] deals with HeLa. Put plainly: Cytotoxicity against human HeLa cells assessed as reduction in cell viability incubated for 72 hrs by alamar blue assay. Type of test: functional, cell-based. A digest of the protocol:
as §2

Test [5] concerns U-937. Put plainly: Cytotoxicity against human U937 cells assessed as reduction in cell viability incubated for 72 hrs by alamar blue assay. The note with it: U-937, 72 h. Type of test: functional, cell-based. A digest of the protocol: as §1
Test [6] deals with MIA PaCa-2. The experiment in a line: Cytotoxicity against human MIAPaCa2 cells assessed as reduction in cell viability incubated for 72 hrs by alamar blue assay. Type of test: functional, cell-based. The note with it: MIA PaCa-2, 72 h. A digest of the protocol: as §2
Test [7] relates to U-937. The experiment in a line: Cytotoxicity against human U937 cells assessed as reduction in cell viability incubated for 72 hrs in presence of 6TP by alamar blue assay. Type of test: functional. The gist of the method:
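Combination assay in 96-well plates with 100 μL final volume and 1% DMSO. Two test-compound concentrations were crossed with five 6TP concentrations, then cells were added (4000/well adherent, 7000/well suspension). Plates ran 72 h at 37 °C, 5% CO2, with Alamar Blue viability read-out and ≥3 independent experiments. Combination index was calculated by the Chou–Talalay method.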

The test system of test [8] is HCT-116. Put plainly: Cytotoxicity against human HCT116 cells assessed as reduction in cell viability incubated for 72 hrs by alamar blue assay. Type of test: functional, cell-based. As to conditions: HCT-116, 72 h. A digest of the protocol:
as §2

Take `COc1cc(OC)c(C(=O)CCc2ccccc2)c(OC)c1Cc1ccccc1O`: the 50% inhibitory concentration (IC50) in test [1], in test [3], in test [4], in test [5], in test [6] and in test [8] was > 20 µM throughout. Besides, the CI in test [2] is 0.11; in test [7] it was 0.22.
